Calls of active or inactive are those of the source. The calls are words filed in the database; no cut-off is given here.
What was measured:
[1] = tested on: U-937; assay: Antiproliferative activity against human U937 cells after 48 hrs by MTT assay; assay type: functional, cell-based; settings: U-937, 48 h
In short: (§1)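 MTT assay. Cells were seeded at 5-10×10^3 per well and incubated overnight at 37 °C under 5% CO2. Graded compound concentrations or equal DMSO in fresh medium were then added for 48 h. MTT (5 mg/mL stock) was added for a further 4 h, formazan was dissolved in DMSO, and A490 was read. IC50 is given as mean ± S.D. of three experiments in triplicate.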

[2] = species on record: Homo sapiens; assay: Inhibition of human topoisomerase-2 at 50 uM using supercoiled pBR322 DNA as substrate after 10 to 15 mins by ethidium bromide staining based electrophoresis relative to control
In short: (§2)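 Relaxation of supercoiled pBR322 (500 ng) by 1 unit of human Top I or Top II, with or without compound in reaction buffer. Reactions ran 10-15 min at 37 °C and were stopped with loading buffer. Products were run on 1% agarose in TAE at 90 V for 25 min and stained with ethidium bromide under UV. Controls were CPT (Top I) and m-AMSA (Top II).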

[3] = tested on: K562; assay: Antiproliferative activity against human K562 cells after 48 hrs by MTT assay; assay type: functional, cell-based; settings: K562, 48 h; in short: as §1
[4] = species on record: Homo sapiens; assay: Inhibition of human topoisomerase-2 at 50 to 100 uM using supercoiled pBR322 DNA as substrate after 10 to 15 mins by ethidium bromide staining based electrophoresis; in short: as §2
[5] = tested on: HepG2; assay: Antiproliferative activity against human HepG2 cells after 48 hrs by MTT assay; assay type: functional, cell-based; settings: HepG2, 48 h; in short: as §1
[6] = species on record: Homo sapiens; assay: Inhibition of human topoisomerase-2 at 10 uM using supercoiled pBR322 DNA as substrate after 10 to 15 mins by ethidium bromide staining based electrophoresis relative to control; in short: as §2
[7] = Antiproliferative activity against human QSG7701 cells after 48 hrs by MTT assay; assay type: cell-based; settings: QSG7701, 48 h; in short: as §1
[8] = tested on: HeLa; assay: Antiproliferative activity against human HeLa cells after 48 hrs by MTT assay; assay type: functional, cell-based; in short: as §1
[9] = tested on: A549; assay: Antiproliferative activity against human A549 cells after 48 hrs by MTT assay; assay type: functional, cell-based; settings: A549, 48 h; in short: as §1
[10] = target: T1, DNA topoisomerase 1 (Homo sapiens) (UniProt P11387); assay: Inhibition of human topoisomerase-1 at 100 uM using supercoiled pBR322 DNA as substrate after 10 to 15 mins by ethidium bromide staining based electrophoresis; in short: as §2
T1 sequence (whole entry): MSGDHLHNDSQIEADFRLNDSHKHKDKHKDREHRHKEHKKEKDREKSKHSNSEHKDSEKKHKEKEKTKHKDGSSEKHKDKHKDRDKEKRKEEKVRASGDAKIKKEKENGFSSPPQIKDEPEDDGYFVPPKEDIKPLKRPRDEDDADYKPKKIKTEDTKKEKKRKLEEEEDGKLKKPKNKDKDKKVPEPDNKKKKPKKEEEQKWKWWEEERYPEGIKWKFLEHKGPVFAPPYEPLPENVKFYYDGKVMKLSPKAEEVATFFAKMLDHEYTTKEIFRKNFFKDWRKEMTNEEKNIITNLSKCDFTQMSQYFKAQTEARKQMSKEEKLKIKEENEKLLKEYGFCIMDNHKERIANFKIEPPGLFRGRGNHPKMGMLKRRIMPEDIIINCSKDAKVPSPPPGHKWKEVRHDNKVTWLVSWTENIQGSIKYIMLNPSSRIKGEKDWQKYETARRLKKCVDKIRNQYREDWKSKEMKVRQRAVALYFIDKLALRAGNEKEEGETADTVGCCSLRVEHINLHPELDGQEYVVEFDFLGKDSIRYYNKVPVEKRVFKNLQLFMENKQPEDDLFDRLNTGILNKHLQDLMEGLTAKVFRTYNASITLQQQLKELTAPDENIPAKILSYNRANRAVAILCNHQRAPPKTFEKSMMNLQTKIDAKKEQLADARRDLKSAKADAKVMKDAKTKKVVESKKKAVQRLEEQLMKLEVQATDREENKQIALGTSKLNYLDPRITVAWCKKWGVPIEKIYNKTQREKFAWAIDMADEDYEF

[11] = tested on: U-937; assay: Induction of apoptosis in human U937 cells after 48 hrs by Annexin-V FITC/propidium iodide staining based flow cytometry; assay type: functional, cell-based
In short: (§3)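 U937 cells were treated for 48 h at 0, 1 or 2.5 µM. Phosphatidylserine externalization (Annexin V-FITC) and membrane integrity (PI) were then read by flow cytometry using a kit per the manufacturer's instructions.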

[12] = species on record: Bos taurus; assay: Binding affinity to calf thymus DNA after 5 mins by fluorescence emission spectral analysis
In short: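 Fluorescence titration in Tris-HCl pH 7.4. Compound came from a 5 mM DMSO stock, with ct DNA at final 0, 0.2, 0.7, 1, 1.5 and 2.5 µM. Mixtures were incubated 5 min before emission spectra were recorded. Quenching was fitted to F0/F = 1 + Kq[Q].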

[13] = tested on: U-937; assay: Induction of apoptosis in human U937 cells assessed as increase in cleaved caspase-8 protein expression at 1 to 2.5 uM after 48 hrs by Western blot analysis; assay type: functional, cell-based
In short: (§4)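 U937 cells in dishes were exposed to 1 or 2.5 µM for 48 h and lysed on ice for 0.5 h. Protein was quantified by BCA, run on 12% SDS-PAGE and transferred to PVDF. Membranes were blocked in 5% milk for 1 h, and primary antibody was applied overnight at 4 °C. Cleaved caspase-3/7/8 was detected with β-actin as loading control.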

[14] = tested on: U-937; assay: Induction of apoptosis in human U937 cells assessed as increase in cleaved caspase-3 protein expression at 1 to 2.5 uM after 48 hrs by Western blot analysis; assay type: functional, cell-based; in short: as §4
[15] = tested on: U-937; assay: Induction of apoptosis in human U937 cells assessed as necrotic cells at 2.5 uM after 48 hrs by Annexin-V FITC/propidium iodide staining based flow cytometry relative to control; assay type: functional; in short: as §3
[16] = tested on: U-937; assay: Induction of apoptosis in human U937 cells assessed as late apoptotic cells at 2.5 uM after 48 hrs by Annexin-V FITC/propidium iodide staining based flow cytometry (reference value: 0.144%); assay type: functional; in short: as §3
[17] = species on record: Bos taurus; assay: Binding affinity to calf thymus DNA assessed as bathochromic shift at 40 uM after 5 mins by UV-Visible absorption spectral analysis
In short: (§5)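 UV-vis titration in Tris-HCl pH 7.4 in a 1.0 cm quartz cell. Compound was at 40 µM (added from a 5 mM DMSO stock) with ct DNA at final 0, 0.75, 2.25, 3.75, 6.00 and 9.75 µM. Each mixture was incubated 5 min before the absorption spectrum was recorded.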

[18] = tested on: U-937; assay: Induction of apoptosis in human U937 cells assessed as early apoptotic cells at 2.5 uM after 48 hrs by Annexin-V FITC/propidium iodide staining based flow cytometry (reference value: 7.42%); assay type: functional; in short: as §3
[19] = tested on: U-937; assay: Induction of apoptosis in human U937 cells assessed as live cells at 2.5 uM after 48 hrs by Annexin-V FITC/propidium iodide staining based flow cytometry (reference value: 92.4%); assay type: functional; in short: as §3
[20] = species on record: Bos taurus; assay: Binding affinity to calf thymus DNA after 5 mins by UV-Visible absorption spectral analysis; in short: as §5
[21] = Safety index, ratio of compound IC50 to m-AMSA IC50 for human QSG7701 cells; assay type: ADME, cell-based; settings: read-out: Ratio IC50
[22] = tested on: U-937; assay: Induction of apoptosis in human U937 cells assessed as live cells at 1 uM after 48 hrs by Annexin-V FITC/propidium iodide staining based flow cytometry (reference value: 92.4%); assay type: functional; in short: as §3
[23] = tested on: U-937; assay: Induction of apoptosis in human U937 cells assessed as late apoptotic cells at 1 uM after 48 hrs by Annexin-V FITC/propidium iodide staining based flow cytometry (reference value: 0.144%); assay type: functional; in short: as §3
[24] = tested on: U-937; assay: Induction of apoptosis in human U937 cells assessed as increase in cleaved caspase-7 protein expression at 1 to 2.5 uM after 48 hrs by Western blot analysis; assay type: functional, cell-based; in short: as §4
[25] = tested on: U-937; assay: Induction of apoptosis in human U937 cells assessed as early apoptotic cells at 1 uM after 48 hrs by Annexin-V FITC/propidium iodide staining based flow cytometry (reference value: 7.42%); assay type: functional; in short: as §3
[26] = tested on: U-937; assay: Induction of apoptosis in human U937 cells assessed as necrotic cells at 1 uM after 48 hrs by Annexin-V FITC/propidium iodide staining based flow cytometry relative to control; assay type: functional; in short: as §3

| SMILES | IC50 [1] | inhibition [2] | IC50 [3] | topoisomerase II inhibition (active/inactive) [4] | IC50 [5] | inhibition [6] | IC50 [7] | IC50 [8] | other results |
| --- | --- | --- | --- | --- | --- | --- | --- | --- | --- |
| COc1ccc2nc3cc(Cl)ccc3c(Nc3ccc(C)cc3C)c2n1 | > 20 µM | > 50% | 14 µM | Active | > 20 µM |  |  |  |  |
| COc1ccc2nc3cc(Cl)ccc3c(Nc3ccncc3)c2n1 | > 20 µM | > 50% | 13.7 µM | Active | > 20 µM | > 40% |  |  |  |
| COc1ccc2nc3cc(Cl)ccc3c(NCc3nc4ccccc4[nH]3)c2c1 |  |  | > 20 µM |  | > 20 µM |  |  |  |  |
| COc1ccc2nc3cc(Cl)ccc3c(Nc3ccccc3F)c2n1 | > 20 µM | 28.1% | 10.9 µM | Active | > 20 µM |  |  |  |  |
| COc1cc(NS(C)(=O)=O)ccc1Nc1c2ccccc2nc2ccccc12 [AMSACRINE] | 0.61 µM | Active | 0.88 µM |  | 5.21 µM | 56.9% | 6.43 µM | 19.2 µM |  |
| COc1ccc2nc3cc(Cl)ccc3c(NCc3nc4ccccc4n3CCN(C)C)c2n1 | 0.76 µM | > 50% | 7.59 µM | Active | > 20 µM | 75.1% | 21.2 µM | 14.8 µM | IC50 [9]: 13.1 µM; inhibition [10]: Active |
| COc1ccc2nc3cc(Cl)ccc3c(NCc3nc4ccccc4[nH]3)c2n1 | 0.57 µM | > 50% | 6.06 µM | Active | 6.62 µM |  | 29.4 µM | 12.6 µM | Activity [11]: Dose-dependent effect; Kq [12]: 2.34 ×10⁵ /M; Activity [13]: Active; Activity [14]: Active; Activity [15]: 0.322%; Activity [16]: 12.2%; Activity [17]: Active; Activity [18]: 26.2%; Activity [19]: 61.3%; IC50 [9]: 4.8 µM; Kb [20]: 3.34 ×10⁵ /M; selectivity ratio [21]: > 3; Activity [22]: 75.8%; Activity [23]: 6.48%; Activity [24]: Active; Activity [25]: 17.5%; Activity [26]: 0.227% |
| CC[C@@]1(O)C(=O)OCc2c1cc1n(c2=O)Cc2cc3ccccc3nc2-1 [CAMPTOTHECIN] |  |  |  |  | 4.92 µM |  | < 1 µM | 3.8 µM | IC50 [9]: < 1 µM |
| COc1ccc(Nc2c3ccc(Cl)cc3nc3ccc(OC)nc23)cc1 | > 20 µM | > 50% | 13.8 µM | Active | > 20 µM |  |  |  |  |
| COc1ccc2nc3cc(Cl)ccc3c(Nc3cccc(F)c3)c2n1 | > 20 µM | > 50% | 15.5 µM | Active | > 20 µM | > 40% |  |  |  |
| COc1ccc2nc3cc(Cl)ccc3c(Nc3ccc(F)cc3)c2n1 | > 20 µM | > 50% | 16.5 µM | Active | > 20 µM | > 40% |  |  |  |
| COc1ccc2nc3cc(Cl)ccc3c(Nc3ccccc3Cl)c2n1 | > 20 µM | > 50% | 6.1 µM | Active | > 20 µM | > 40% |  |  |  |

Source: ChEMBL document CHEMBL4033692, “Synthesis and biological research of novel azaacridine derivatives as potent DNA-binding ligands and topoisomerase II inhibitors” (Bioorg Med Chem, 2017)
